Experimental data reported in ChEMBL document CHEMBL1132718, “Design and synthesis of imidazoline derivatives active on glucose homeostasis in a rat model of type II diabetes. 2. Syntheses and biological activities of 1,4-dialkyl-, 1,4-dibenzyl, and 1-benzyl-4-alkyl-2-(4',5'-dihydro-1'H-imidazol-2'-yl)piperazines and isosteric analogues of imidazoline” (J Med Chem, 1999).

What was measured:
[1] = tested on: Rattus norvegicus; assay: Percent of variation of glycemia value 30 mins after glucose administration by intraperitoneal dose of 100 uM/Kg to STZ rats compared to untreated rats; format: functional; set-up: unit: %
Procedure, shortened: (§1)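 STZ-diabetic rats: 3-month-old male Wistar (250 g) given streptozotocin 35 mg/kg iv. Single ip dose of 100 µmol/kg, then iv glucose 0.5 g/kg for IVGTT. Read-outs: ΔG (glycemia increment over baseline integrated over 30 min), G30 (glycemia at 30 min), K (disappearance rate 5–30 min). Expressed as percent variation versus untreated STZ rats, normalized to nondiabetic controls; 4–8 rats per compound, ±SEM.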

[2] = tested on: Rattus norvegicus; assay: Incremental glycemia values over baseline integrated over 30 min after glucose administration (iv) at a concentration 0.5 g/kg; format: functional; set-up: unit: %; procedure, shortened: as §1
[3] = tested on: Rattus norvegicus; assay: Rate of glucose disappearance between 5 and 30 min after glucose administration with an intraperitoneal administration of 100 (umol/kg) to STZ rats; format: functional, organism-based
Procedure, shortened: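 Three-month-old male Wistar rats (250 g) made diabetic with streptozotocin 35 mg/kg iv. Single ip dose of 100 µmol/kg, then IVGTT with glucose 0.5 g/kg iv. K is the rate of glucose disappearance between 5 and 30 min after the glucose load. Expressed as percent variation between treated and untreated diabetic rats, relative to nondiabetic controls. 4–8 rats per compound, ±SEM.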

[4] = tested on: Rattus norvegicus; assay: Percent of variation of glycemia value 30 mins after glucose administration with a peroral administration of 100 umol/kg to STZ rats; format: functional; set-up: unit: %
Procedure, shortened: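 Oral (po) dosing at 100 µmol/kg in STZ rats (male Wistar, 3 months old, 250 g, streptozotocin 35 mg/kg iv), followed by IVGTT with glucose 0.5 g/kg iv. G30 (glycemia 30 min after the glucose load) is expressed as percent variation between treated and untreated STZ rats, relative to nondiabetic controls.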

[5] = Partition coefficient (logP); format: physicochemical; details: octanol/water

logP [5]	SMILES	G30 [1]	Delta G [2]	K [3]	G30 [4]
–	CN1CCN(Cc2ccc(Cl)cc2Cl)C(CC2=NCCN2)C1 (configuration not stated)	42	19	91	–
–	CN1CCN(c2ccccc2)C(C2=NCCN2)C1 (configuration not stated)	28	6	39	–
–	COc1ccccc1CN1CCN(C)CC1CC1=NCCN1 (configuration not stated)	36	31	53	–
3.22	CCC(C)CN1CCN(CC(C)CC)C(C2=NCCN2)C1 (configuration not stated)	83	104	82	4.3
–	C/N=C(/N)C1CN(C(C)C)CCN1C(C)C (configuration not stated)	77	43	62	–
1.15	CC(C)N1CCN(C(C)C)C(C2=NCCN2)C1 (configuration not stated)	89	138	47	73
–	N=C(N)C1CN(Cc2ccccc2)CCN1Cc1ccccc1 (configuration not stated)	65	55	65	–
–	CC(C)N1CCN(c2ccccc2)C(C2=NCCN2)C1 (configuration not stated)	91	11	102	–
–	CC(C)CN1CCN(C)CC1C1=NCCN1 (configuration not stated)	48	113	55	–
–	CN1CCN(c2ccccc2Cl)CC1C1=NCCN1 (configuration not stated)	17	10	60	–
–	CN1CCN(C(C2CC2)C2CC2)C(C2=NCCN2)C1 (configuration not stated)	55	101	47	–
–	CC(C)N1CCN(C(C)C)C(CC2=NCCN2)C1 (configuration not stated)	0	27	79	–
–	c1ccc(C(CC2=NCCN2)c2ccccn2)cc1 (configuration not stated) [MIDAGLIZOLE]	121	32	–	–
–	CN1CCN(Cc2ccccc2Cl)C(C2=NCCO2)C1 (configuration not stated)	0	8	0	–
–	C=CCN1CCN(CC=C)C(C2=NCCN2)C1 (configuration not stated)	30	19	35	–
–	CN1CCN(Cc2ccc(Cl)cc2Cl)C(c2ncc[nH]2)C1 (configuration not stated)	14	0	37	–
–	CC(C)N1CCN(c2ccccc2)CC1C1=NCCN1 (configuration not stated)	15	0	60	–
2.18	CC(C)CN1CCN(CC(C)C)C(C2=NCCN2)C1 (configuration not stated)	89	141	79	66
–	c1ccc(CN2CCN(Cc3ccccc3)C(CC3=NCCN3)C2)cc1 (configuration not stated)	0	–	49	–
–	CC(C)(C)CN1CCN(CC(C)(C)C)C(C2=NCCN2)C1 (configuration not stated)	81	54	67	–
–	C/N=C(/N)C1CN(Cc2ccccc2)CCN1Cc1ccccc1 (configuration not stated)	62	50	60	–
–	CC(C)CN1CCN(C)C(C2=NCCN2)C1 (configuration not stated)	21	40	42	–
–	C1CCC(N2CCN(C3CCCC3)C(C3=NCCN3)C2)C1 (configuration not stated)	103	58	23	–
–	c1ccc2c(c1)OCC(C1=NCCN1)O2 (configuration not stated) [IDAZOXAN]	48	8	79	–
–	C=C(C)CN1CCN(CC(C)C)C(C2=NCCN2)C1 (configuration not stated)	41	53	76	–
–	C1CNC(C2CN(C(C3CC3)C3CC3)CCN2C(C2CC2)C2CC2)=N1 (configuration not stated)	89	24	41	–
–	CN1CCN(Cc2ccc(Cl)cc2Cl)C(C2=NCCN2C)C1 (configuration not stated)	75	24	64	–
–	CN1CCN(Cc2ccc(Cl)cc2Cl)C(C2=NCCCN2)C1 (configuration not stated)	30	47	38	–
2.21	CN1CCN(Cc2ccc(Cl)cc2Cl)C(C2=NCCN2)C1 (configuration not stated)	112	105	–	64

SMILES	logP [5]	G30 [1]	Delta G [2]	K [3]	G30 [4]
C=C(C)CN1CCN(CC(=C)C)C(C2=NCCN2)C1 (configuration not stated)	1.45	96	116	117	0
C=CCN1CCN(CC(C)C)C(C2=NCCN2)C1 (configuration not stated)	1.3	55	115	61	23
